Assays:
Format in all cases: functional
[1] = test system: SN12C; experiment: Growth inhibition of human SN12C cells after 48 hrs by sulforhodamine B assay
Summary of the method: (§1)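 NCI 60-cell-line panel. Cells are grown in RPMI1640 with 5% fetal calf serum and 2 mM L-glutamine, seeded at a density set by growth characteristics, and preincubated 24 h. Compound is tested at a minimum of five concentrations at 10-fold dilution, with 48 h continuous exposure. Viability is read by sulforhodamine B protein assay. GI50, TGI and LC50 come from dose-response curves.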

[2] = test system: NCI-H322M; experiment: Growth inhibition of human NCI-H322M cells after 48 hrs by sulforhodamine B assay; summary of the method: as §1
[3] = test system: SF-539; experiment: Growth inhibition of human SF539 cells after 48 hrs by sulforhodamine B assay; conditions: SF-539, 48 h; summary of the method: as §1
[4] = test system: TK-10; experiment: Growth inhibition of human TK10 cells after 48 hrs by sulforhodamine B assay; conditions: TK-10, 48 h
Summary of the method: (§2)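 NCI 60-cell-line panel (nine cancer types), with cells grown in RPMI1640 plus 5% fetal calf serum and 2 mM L-glutamine. Cells are seeded at a density that depends on the line and preincubated 24 h. Compounds are then applied at a minimum of five 10-fold dilutions over a 5-log range with 48 h continuous exposure. Viability is read by SRB protein assay, and GI50 is derived from dose-response curves in units of 10^-5 M.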

[5] = test system: OVCAR-5; experiment: Growth inhibition of human OVCAR5 cells after 48 hrs by sulforhodamine B assay; conditions: OVCAR-5, 48 h; summary of the method: as §1
[6] = test system: HOP-92; experiment: Growth inhibition of human HOP92 cells after 48 hrs by sulforhodamine B assay; conditions: HOP-92, 48 h; summary of the method: as §1
[7] = test system: A549; experiment: Growth inhibition of human A549 cells after 48 hrs by sulforhodamine B assay; conditions: A549, 48 h; summary of the method: as §1
[8] = test system: ACHN; experiment: Growth inhibition of human ACHN cells after 48 hrs by sulforhodamine B assay; conditions: for CC50: read-out: LC50 (the source's name); summary of the method: as §1
[9] = test system: HL-60(TB); experiment: Growth inhibition of human HL-60(TB) cells after 48 hrs by sulforhodamine B assay; conditions: HL-60, 48 h
Summary of the method: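 NCI 60-cell-line panel. Cells were grown in RPMI1640 with 5% fetal calf serum and 2 mM L-glutamine, seeded at a density suited to each line, and preincubated 24 h. Compounds were tested at a minimum of five concentrations at 10-fold dilutions over a 5-log range, with 48 h continuous exposure. Growth was read by sulforhodamine B protein staining, and GI50 was taken from dose-response curves.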

[10] = test system: COLO 205; experiment: Growth inhibition of human COLO205 cells after 48 hrs by sulforhodamine B assay; conditions: COLO 205, 48 h; summary of the method: as §1
[11] = test system: SF-268; experiment: Growth inhibition of human SF268 cells after 48 hrs by sulforhodamine B assay; conditions: SF-268, 48 h; for CC50: read-out: LC50 (the source's name); summary of the method: as §1
[12] = test system: PC-3; experiment: Growth inhibition of human PC3 cells after 48 hrs by sulforhodamine B assay; conditions: PC-3, 48 h; summary of the method: as §1
[13] = test system: SF-268; experiment: Antiproliferative activity against human SF268 cells assessed as cell growth at 100 uM after 48 hrs by alamar blue assay; conditions: SF-268, 48 h, read-out: Activity
Summary of the method: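 NCI three-cell-line primary screen. Cells are seeded and preincubated in microtiter plates. Compound is added at a single 10^-4 M concentration and cultures are incubated 48 h. The end-point is read with alamar blue. Results are given as percent growth relative to untreated control cells.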

[14] = test system: T47D; experiment: Growth inhibition of human T47D cells after 48 hrs by sulforhodamine B assay; summary of the method: as §2
[15] = test system: NCI/ADR-RES; experiment: Growth inhibition of human NCI/ADR-RES cells after 48 hrs by sulforhodamine B assay; summary of the method: as §1
[16] = test system: EKVX; experiment: Growth inhibition of human EKVX cells after 48 hrs by sulforhodamine B assay; summary of the method: as §1
[17] = test system: IGROV-1; experiment: Growth inhibition of human IGROV1 cells after 48 hrs by sulforhodamine B assay; conditions: IGROV-1, 48 h; summary of the method: as §1
[18] = test system: SK-MEL-2; experiment: Growth inhibition of human SK-MEL-2 cells after 48 hrs by sulforhodamine B assay; conditions: SK-MEL-2, 48 h; summary of the method: as §1
[19] = test system: BT-549; experiment: Growth inhibition of human BT549 cells after 48 hrs by sulforhodamine B assay; conditions: BT-549, 48 h; summary of the method: as §1
[20] = test system: HCT-116; experiment: Growth inhibition of human HCT116 cells after 48 hrs by sulforhodamine B assay; conditions: HCT-116, 48 h; summary of the method: as §1
[21] = test system: MDA-MB-435; experiment: Growth inhibition of human MDA-MB-435 cells after 48 hrs by sulforhodamine B assay; conditions: MDA-MB-435, 48 h; summary of the method: as §1
[22] = test system: A498; experiment: Growth inhibition of human A498 cells after 48 hrs by sulforhodamine B assay; conditions: A498, 48 h; summary of the method: as §1
[23] = test system: DU-145; experiment: Growth inhibition of human DU145 cells after 48 hrs by sulforhodamine B assay; conditions: DU-145, 48 h; summary of the method: as §1
[24] = test system: M14; experiment: Growth inhibition of human M14 cells after 48 hrs by sulforhodamine B assay; conditions: M14, 48 h; summary of the method: as §1
[25] = test system: SNB-75; experiment: Growth inhibition of human SNB75 cells after 48 hrs by sulforhodamine B assay; conditions: SNB-75, 48 h; summary of the method: as §2
[26] = test system: OVCAR-4; experiment: Growth inhibition of human OVCAR4 cells after 48 hrs by sulforhodamine B assay; conditions: OVCAR-4, 48 h; summary of the method: as §1
[27] = test system: RXF 393; experiment: Growth inhibition of human RXF393 cells after 48 hrs by sulforhodamine B assay; conditions: RXF 393, 48 h; for CC50: read-out: LC50 (the source's name); summary of the method: as §1
[28] = test system: SK-OV-3; experiment: Growth inhibition of human SKOV3 cells after 48 hrs by sulforhodamine B assay; conditions: SK-OV-3, 48 h; summary of the method: as §1
[29] = test system: SNB-19; experiment: Growth inhibition of human SNB19 cells after 48 hrs by sulforhodamine B assay; conditions: SNB-19, 48 h; summary of the method: as §2

## COc1ccc(/C=N/c2nc3[nH]nc(C)n3c(=O)c2S(=O)(=O)NN2C(=O)C(CN3CCN(C)CC3)SC2c2cccs2)cc1 (stereo not drawn)
[1]
  GI50: 4.68 µM
  LC50: > 100 µM
  TGI: > 100 µM
[2]
  GI50: 8.18 µM
  TGI: > 100 µM
[3]
  GI50: 1.77 µM
  LC50: > 100 µM
  TGI: 5.58 µM
[4]
  GI50: 5.9 µM
  LC50: > 100 µM
  TGI: > 100 µM
[5]
  GI50: 8.31 µM
  LC50 (concentration causing 50% net cell kill): > 100 µM
  TGI: > 100 µM
[6]
  GI50: 9.41 µM
  LC50: > 100 µM
  TGI: > 100 µM
[7]
  GI50: 3.65 µM
  TGI: > 100 µM
[8]
  GI50: 3.18 µM
  TGI: > 100 µM
  CC50: > 100 µM
[9]
  GI50: 3.41 µM
  LC50: 31.3 µM
  TGI: 7.04 µM
[10]
  GI50: 5.29 µM
  TGI: 21 µM
[11]
  GI50: > 100 µM
  TGI: > 100 µM
  CC50: > 100 µM
[12]
  GI50: 2.89 µM
  LC50 (concentration killing 50% of cells): > 100 µM
  TGI: 40 µM
[13]
  growth at 100 µM: 58%
[14]
  GI50: > 100 µM
  TGI: > 100 µM
[15]
  GI50: 1.5 µM
  TGI: 6.98 µM
[16]
  GI50: 39.7 µM
  TGI: > 100 µM
[17]
  GI50: 0.78 µM
  LC50: > 100 µM
  TGI: 97.3 µM
[18]
  GI50: 5.55 µM
  LC50 (concentration killing 50% of cells): > 100 µM
  TGI: > 100 µM
[19]
  GI50: 11.3 µM
  TGI: > 100 µM
[20]
  GI50: 1.01 µM
  LC50 (concentration killing 50% of cells): > 100 µM
  TGI: 20 µM
[21]
  GI50: 0.32 µM
  TGI: 5.2 µM
[22]
  GI50: 0.5 µM
  LC50 (concentration giving 50% net cell kill): > 100 µM
  TGI: 3.2 µM
[23]
  GI50: 5.22 µM
  LC50 (concentration giving 50% net cell kill): > 100 µM
  TGI: > 100 µM
[24]
  GI50: 1.36 µM
  LC50 (concentration killing 50% of cells): > 100 µM
  TGI: > 100 µM
[25]
  GI50: 2.01 µM
  TGI: > 100 µM
[26]
  GI50: > 100 µM
  LC50: > 100 µM
  TGI: > 100 µM
[27]
  GI50: 2.34 µM
  TGI: > 100 µM
  CC50: > 100 µM
[28]
  GI50: 5.12 µM
  TGI: > 100 µM
[29]
  GI50: 7.14 µM
  TGI: > 100 µM

## COc1ccc(/C=N/c2nc3[nH]nc(C)n3c(=O)c2S(=O)(=O)NN2C(=O)C(CN3CCOCC3)SC2c2ccc(OC)cc2)cc1 (stereo not drawn)
[1]
  GI50: 55.1 µM
  LC50: > 100 µM
  TGI: > 100 µM
[2]
  GI50: 39.8 µM
  TGI: > 100 µM
[3]
  GI50: 75.1 µM
  LC50: > 100 µM
  TGI: > 100 µM
[4]
  GI50: 40.1 µM
  LC50: > 100 µM
  TGI: > 100 µM
[5]
  GI50: > 100 µM
  LC50 (concentration causing 50% net cell kill): > 100 µM
  TGI: > 100 µM
[6]
  GI50: 36.3 µM
  LC50: > 100 µM
  TGI: > 100 µM
[7]
  GI50: 29.6 µM
  TGI: > 100 µM
[8]
  GI50: 23.1 µM
  TGI: 92.6 µM
  CC50: > 100 µM
[9]
  GI50: 9.8 µM
  LC50: 74.3 µM
  TGI: 27.2 µM
[10]
  GI50: 66.2 µM
  TGI: > 100 µM
[11]
  GI50: > 100 µM
  TGI: > 100 µM
  CC50: > 100 µM
[12]
  GI50: 24.6 µM
  LC50 (concentration killing 50% of cells): > 100 µM
  TGI: > 100 µM
[13]
  growth at 100 µM: 75%
[14]
  GI50: > 100 µM
  TGI: > 100 µM
[15]
  GI50: 43.1 µM
  TGI: > 100 µM
[16]
  GI50: 93.9 µM
  TGI: > 100 µM
[17]
  GI50: 26 µM
  LC50: > 100 µM
  TGI: 97.4 µM
[18]
  GI50: 99.3 µM
  LC50 (concentration killing 50% of cells): > 100 µM
  TGI: > 100 µM
[19]
  GI50: > 100 µM
  TGI: > 100 µM
[20]
  GI50: 29.7 µM
  LC50 (concentration killing 50% of cells): > 100 µM
  TGI: 97.3 µM
[21]
  GI50: 35 µM
  TGI: > 100 µM
[22]
  GI50: 25.5 µM
  LC50 (concentration giving 50% net cell kill): > 100 µM
  TGI: 69.2 µM
[23]
  GI50: 28.8 µM
  LC50 (concentration giving 50% net cell kill): > 100 µM
  TGI: > 100 µM
[24]
  GI50: 67.4 µM
  LC50 (concentration killing 50% of cells): > 100 µM
  TGI: > 100 µM
[25]
  GI50: 57.3 µM
  TGI: > 100 µM
[26]
  GI50: 94.4 µM
  LC50: > 100 µM
  TGI: > 100 µM
[27]
  GI50: 15 µM
  TGI: > 100 µM
  CC50: > 100 µM
[28]
  GI50: > 100 µM
  TGI: > 100 µM
[29]
  GI50: > 100 µM
  TGI: > 100 µM
